ChEMBL document CHEMBL1123346, “Pyrimidinones. 3. N-substituted 6-phenylpyrimidinones and pyrimidinediones with diuretic/hypotensive and antiinflammatory activity” (J Med Chem, 1986)

Experiments:
Rattus norvegicus [1] = assay: Inhibition of RPAR administered perorally at 50 mg/kg dose; format: functional; conditions: route oral
Summary of the method: (§1)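 Male Wistar rats (180-200 g), 5-10/group, dosed orally (water with Tween-80 suspension) 1 h before iv sensitization with 1 mg bovine serum albumin; 24-h fasted. 60 min later subplantar challenge with 200 µg anti-BSA in left hindpaw. Paw swelling by mercury displacement plethysmography at 2 h post-challenge.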

Rattus norvegicus [2] = assay: Blood pressure change in rats after oral administration of 50 mg/kg dose after 4 hours; format: functional
Summary of the method: (§2)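 Restrained female Sprague–Dawley rats with indwelling aortic cannulas exteriorized at the nape; direct arterial pressure via transducer, mean pressure by electrical integration of phasic pressure. Readings before and 4 and 24 h after oral dosing (carboxymethylcellulose suspension, 10 mL/kg). Value is change in mean arterial pressure, averaged over two animals.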

Rattus norvegicus [3] = assay: Blood pressure change in rats after oral administration of 50 mg/kg dose after 24 hours; format: functional; summary of the method: as §2
Rattus norvegicus [4] = assay: Inhibition of RPAR administered perorally at 100 mg/kg dose; format: functional; conditions: route oral; summary of the method: as §1
Rattus norvegicus [5] = organism: Rattus norvegicus; assay: Diuretic activity in rats; format: functional, Urine
Summary of the method: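 Male rats (~160 g) fasted 24 h, water withheld 1.5 h, both withheld during test. Gavage 25 mL/kg 0.9% saline with 0.5% carboxymethylcellulose containing compound at 40 mg/kg; urine collected 5 h in metabolism cages. Two-stage test, T/C urine volume per stage; active if product of stage T/Cs ≥3.34.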

Compound	inhibition in vivo at 50 mg/kg (Rattus norvegicus [1]) [%]	MABP change (Rattus norvegicus [2]) [mmHg]	MABP change (Rattus norvegicus [3]) [mmHg]	inhibition in vivo at 100 mg/kg (Rattus norvegicus [4]) [%]	Diuretic activity (Rattus norvegicus [5])
Oc1nc(O)c(I)c(-c2ccccc2)n1	41	7	11	48	5.43
Cn1c(=O)[nH]c(-c2ccccc2)c(Br)c1=O	–	-1	6	–	–
N=C(N)NCCN1CCCCCCC1 [GUANETHIDINE]	–	-16	9	–	–
C=CCn1c(N)nc(-c2ccccc2)c(I)c1=O	–	-6	-10	–	5.09
CC(=O)Nc1nc(O)c(I)c(-c2ccccc2)n1	–	3	9	–	–
N=C(N)Nc1nc(O)c(I)c(-c2ccccc2)n1	–	-2	3	–	–
Nc1nc(=O)c(Br)c(-c2ccccc2)n1O	–	6	-1	–	–
N=C(N)Nc1nc(O)c(Br)c(-c2ccccc2)n1	–	-2	-1	–	–
Cn1c(-c2ccccc2)c(Br)c(=O)n(C)c1=O	36	–	–	59	–
Nc1nc(O)c(I)c(-c2ccccc2)n1	3	-7	-12	8	–
CC(=O)Nc1nc(O)c(Br)c(-c2ccccc2)n1	–	4	1	–	–
CN(C)c1nc(O)c(I)c(-c2ccccc2)n1	–	1	2	–	–
Cn1c(=O)cc(-c2ccccc2)[nH]c1=O	–	0	6	–	–
Cn1c(=O)[nH]c(-c2ccccc2)c(I)c1=O	–	1	4	–	–
CN(C)c1nc(O)c(Br)c(-c2ccccc2)n1	–	1	2	–	–
